Reference: ChEMBL document CHEMBL1671794, “Synthesis and SAR studies on azetidine-containing dipeptides as HCMV inhibitors” (Bioorg Med Chem, 2011)
Active and inactive are the calls of the source. The calls are words filed in the database; no cut-off is given here.

Legend:
[1] = Cytotoxicity against HELF cells assessed as after 3 days by Coulter counting analysis; assay type: cell-based; conditions: human; for MCC at 72 h / CC50 at 72 h: HELF cells; for CC50: helf, 72 h
Method in brief: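 HEL cells were seeded at 5 × 10^3 cells/well and allowed to grow for 24 h before compound dilutions were added. After 3 days at 37 °C, cells were counted with a Coulter Counter.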

Human betaherpesvirus 5 = assay: Antiviral activity against human cytomegalovirus infected in HELF assessed as decrease in plaque formation after 7 days by microscopy; assay type: functional, organism-based; conditions: Human betaherpesvirus 5, HELF, 168 h
Method in brief: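 Confluent HEL fibroblasts were infected with HCMV Davis strain at 100 PFU per well. After 2 h, residual virus was removed and compound-containing medium was added in duplicate. Cells were incubated for 7 days at 37 °C, then ethanol-fixed and Giemsa-stained, and cytopathogenicity was scored microscopically.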

Human alphaherpesvirus 3 [2] = assay: Antiviral activity against Thymidine kinase-positive Varicella-zoster virus Oka infected in HELF assessed as virus-induced cytopathogenicity after 5 days by microscopy; assay type: functional; conditions: Human alphaherpesvirus 3, strain Oka vaccine, 120 h
Human alphaherpesvirus 3 [3] = assay: Antiviral activity against Thymidine kinase-deficient Varicella-zoster virus 07-1 infected in HELF assessed as virus-induced cytopathogenicity after 5 days by microscopy; assay type: functional, organism-based; conditions: Human alphaherpesvirus 3, 07-1, HELF, 120 h
Human alphaherpesvirus 2 = assay: Antiviral activity against Human herpesvirus 2 strain G infected in HELF assessed as virus-induced cytopathogenicity at 20 to 100 uM after 4 days by microscopy; assay type: functional, organism-based
Method in brief: (§1)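 Confluent cell monolayers were inoculated with 100 CCID50 of virus. After 1 h of adsorption, residual virus was removed and cultures were incubated with fivefold serial compound dilutions. Cytopathicity was scored microscopically once it was complete in the untreated infected controls.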

Human alphaherpesvirus 1 = assay: Antiviral activity against Human herpesvirus 1 strain KOS infected in HELF assessed as virus-induced cytopathogenicity at 20 to 100 uM after 4 days by microscopy; assay type: functional, organism-based; method in brief: as §1
[4] = tested on: Mammalian orthoreovirus 1; assay: Antiviral activity against reovirus-1 infected in african green monkey Vero cells assessed as virus-induced cytopathogenicity at 20 to 100 uM after 4 days by microscopy; assay type: functional, organism-based; method in brief: as §1
Influenza A virus [5] = assay: Antiviral activity against Influenza A virus H1N1 infected in MDCK assessed as virus-induced cytopathogenicity at 20 to 100 uM after 4 days by microscopy; assay type: functional, organism-based
Method in brief: (§2)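 Near-confluent MDCK (influenza) or confluent HEL monolayers were inoculated with 100 CCID50 of virus. After 1-h adsorption, residual virus was removed, and cells were incubated with fivefold serial dilutions of compound. Cytopathicity was scored microscopically once untreated infected controls reached complete CPE. Minimal cytotoxic concentration was read as microscopically visible alteration of cell morphology.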

Influenza A virus [6] = assay: Antiviral activity against Influenza A virus infected in MDCK assessed as virus-induced cytopathogenicity at 20 to 100 uM after 4 days by microscopy; assay type: functional, organism-based; method in brief: as §2
[7] = tested on: Vesicular stomatitis virus; assay: Antiviral activity against Vesicular stomatitis virus infected in HELF assessed as virus-induced cytopathogenicity at 20 to 100 uM after 4 days by microscopy; assay type: functional, organism-based; method in brief: as §2
Coxsackievirus B4 = assay: Antiviral activity against coxsackievirus B4 infected in african green monkey Vero cells assessed as virus-induced cytopathogenicity at 20 to 100 uM after 4 days by microscopy; assay type: functional, organism-based; method in brief: as §1
Sindbis virus = assay: Antiviral activity against Sindbis virus infected in african green monkey Vero cells assessed as virus-induced cytopathogenicity at 20 to 100 uM after 4 days by microscopy; assay type: functional, organism-based; method in brief: as §1
Human respirovirus 3 = assay: Antiviral activity against parainfluenza-3 infected in african green monkey Vero cells assessed as virus-induced cytopathogenicity at 20 to 100 uM after 4 days by microscopy; assay type: functional, organism-based; method in brief: as §1
Influenza A virus [8] = assay: Antiviral activity against Influenza A virus H3N2 infected in MDCK assessed as virus-induced cytopathogenicity at 20 to 100 uM after 4 days by microscopy; assay type: functional, organism-based; method in brief: as §2
Feline coronavirus = assay: Antiviral activity against Feline coronavirus infected in CrFK assessed as virus-induced cytopathogenicity at 20 to 100 uM after 4 days by microscopy; assay type: functional, organism-based; method in brief: as §1

SMILES | MCC at 72 h [1] | CC50 [1] | EC50 (Human betaherpesvirus 5) | also measured
CC(C)C[C@H](NC(=O)[C@]1(Cc2ccccc2)CCN1C(=O)OCc1ccccc1)C(N)=O | 100 µM | 50 µM | > 20 µM | 
C[C@H](NC(=O)[C@H](Cc1ccccc1)NC(=O)OCc1ccccc1)C(=O)NC(C)(C)C | > 100 µM | > 100 µM | > 100 µM | 
C[C@H](NC(=O)[C@@]1(Cc2ccccc2)CCN1C(=O)OCc1ccccc1)C(=O)N(C)C | > 100 µM |  | > 100 µM | 
C[C@H](NC(=O)[C@]1(Cc2ccccc2)CCN1C(=O)OCc1ccccc1)C(=O)N(C)C | > 100 µM | > 100 µM | > 100 µM | 
CC(C)[C@H](NC(=O)[C@]1(Cc2ccccc2)CCN1C(=O)OCc1ccccc1)C(N)=O | > 100 µM | 100 µM |  | 
C[C@H](NC(=O)[C@]1(Cc2ccccc2)CCN1C(=O)OCc1ccccc1)C(N)=O | > 50 µM | 50 µM | 32 µM | 
C[C@H](NC(=O)[C@]1(Cc2ccccc2)CCN1C(=O)N[C@@H](C)c1ccccc1)C(N)=O | > 100 µM | > 100 µM | > 100 µM | 
C[C@H](NC(=O)[C@]1(Cc2ccccc2)CCN1C(=O)OCc1ccccc1Cl)C(N)=O | > 100 µM | > 100 µM | > 20 µM | 
C[C@H](NC(=O)[C@]1(Cc2ccccc2)CCN1S(=O)(=O)c1ccc2ccccc2c1)C(N)=O | > 100 µM | > 100 µM | > 100 µM | IC50 (Human alphaherpesvirus 3 [2]): > 100 µM; IC50 (Human alphaherpesvirus 3 [3]): 76.5 µM
NC(=O)[C@H](Cc1ccccc1)NC(=O)[C@@]1(Cc2ccccc2)CCN1C(=O)OCc1ccccc1 | 100 µM | 37 µM | > 20 µM | 
C[C@H](NC(=O)[C@@]1(Cc2ccccc2)CCN1C(=O)OCc1ccccc1)C(=O)NCc1ccccc1 (racemic) | ≥ 20 µM | 42 µM | > 4 µM | 
C[C@H](NC(=O)[C@]1(Cc2ccccc2)CCN1C(=O)OCc1ccccc1)C(=O)NC1CCCCC1 | > 100 µM | > 100 µM | > 100 µM | 
C[C@H](NC(=O)[C@]1(Cc2ccccc2)CCN1C(=O)OCc1ccccc1)C(=O)NCc1ccccc1 | 100 µM |  | > 20 µM | 
C[C@H](NC(=O)[C@]1(Cc2ccccc2)CCN1C(=O)OCC1c2ccccc2-c2ccccc21)C(N)=O | 20 µM | 14 µM | > 4 µM | Activity (Human alphaherpesvirus 2): inactive; Activity (Human alphaherpesvirus 1): inactive; Activity [4]: inactive; Activity (Influenza A virus [5]): inactive; Activity (Influenza A virus [6]): inactive; Activity [7]: inactive; Activity (Coxsackievirus B4): inactive; Activity (Sindbis virus): inactive; Activity (Human respirovirus 3): inactive; Activity (Influenza A virus [8]): inactive; Activity (Feline coronavirus): inactive
C[C@H](NC(=O)[C@@]1(Cc2ccccc2)CCN1C(=O)OCc1ccccc1)C(=O)NC1CCCCC1 | 100 µM | 46 µM | > 20 µM | 
CC(C)CNC(=O)[C@H](C)NC(=O)[C@@]1(Cc2ccccc2)CCN1C(=O)OCc1ccccc1 | > 100 µM |  | > 100 µM | 
C[C@H](NC(=O)[C@]1(Cc2ccccc2)CCN1C(=O)Oc1ccccc1)C(N)=O | > 100 µM | > 100 µM | > 20 µM | IC50 (Human alphaherpesvirus 3 [2]): 69 µM; IC50 (Human alphaherpesvirus 3 [3]): 858 µM

SMILES | MCC at 72 h [1] | CC50 [1] | EC50 (Human betaherpesvirus 5) | also measured
Nc1nc2c(ncn2COCCO)c(=O)[nH]1 [ACYCLOVIR] | > 1780 µM | > 1780 µM |  | 
CC(C)C[C@H](NC(=O)[C@@]1(Cc2ccccc2)CCN1C(=O)OCc1ccccc1)C(N)=O | > 100 µM | 66 µM | 45 µM | 
CC(C)CNC(=O)[C@H](C)NC(=O)[C@]1(Cc2ccccc2)CCN1C(=O)OCc1ccccc1 | > 100 µM | > 100 µM | 63 µM | IC50 (Human alphaherpesvirus 3 [2]): > 100 µM; IC50 (Human alphaherpesvirus 3 [3]): 64.8 µM
C[C@H](NC(=O)[C@]1(Cc2ccccc2)CCN1C(=O)Oc1cccc2ccccc12)C(N)=O | > 100 µM | > 100 µM | 45 µM | IC50 (Human alphaherpesvirus 3 [2]): 47.7 µM; IC50 (Human alphaherpesvirus 3 [3]): 47.7 µM
C[C@H](NC(=O)[C@]1(Cc2ccccc2)CCN1C(=O)OCc1ccc([N+](=O)[O-])cc1)C(N)=O | 100 µM |  | > 20 µM | CC50 at 72 h [1]: > 100 µM; IC50 (Human alphaherpesvirus 3 [2]): > 100 µM; IC50 (Human alphaherpesvirus 3 [3]): 67 µM
Nc1nc(O)c2ncn(COC(CO)CO)c2n1 [GANCICLOVIR] | ≥ 1580 µM | 580 µM | 7 µM | 
CC(C)[C@H](NC(=O)[C@@]1(Cc2ccccc2)CCN1C(=O)OCc1ccccc1)C(N)=O | > 100 µM | 85 µM | > 100 µM | 
NC(=O)[C@H](CCC(=O)O)NC(=O)C1(Cc2ccccc2)CCN1C(=O)OCc1ccccc1 (mixture of isomers) | > 100 µM | > 100 µM | > 100 µM | 
C[C@H](NC(=O)[C@@]1(Cc2ccccc2)CCN1C(=O)OCc1ccccc1)C(=O)NC(C)(C)C (mixture of isomers) | > 100 µM | > 100 µM | 49 µM | IC50 (Human alphaherpesvirus 3 [2]): 63 µM; IC50 (Human alphaherpesvirus 3 [3]): 60 µM
C[C@@H](NC(=O)[C@@]1(Cc2ccccc2)CCN1C(=O)OCc1ccccc1)C(N)=O | > 100 µM | > 100 µM | > 100 µM | 
C[C@H](NC(=O)[C@]1(Cc2ccccc2)CCN1C(=O)OCc1ccccc1)C(=O)NC(C)(C)C | > 100 µM |  | 45 µM | IC50 (Human alphaherpesvirus 3 [3]): 62.5 µM
C[C@H](NC(=O)[C@]1(Cc2ccccc2)CCN1C(=O)NCc1ccccc1)C(N)=O | > 100 µM | > 100 µM | > 100 µM | 
C[C@H](NC(=O)[C@H](Cc1ccccc1)NC(=O)OCc1ccccc1)C(N)=O | > 100 µM | > 100 µM | > 100 µM | 
NCCCC[C@H](NC(=O)C1(Cc2ccccc2)CCN1C(=O)OCc1ccccc1)C(N)=O (mixture of isomers) | > 100 µM | > 100 µM | > 100 µM | 
C[C@@H](NC(=O)[C@]1(Cc2ccccc2)CCN1C(=O)OCc1ccccc1)C(N)=O | > 100 µM | 36 µM | 63 µM | 
NC(=O)[C@H](Cc1ccccc1)NC(=O)[C@]1(Cc2ccccc2)CCN1C(=O)OCc1ccccc1 | 100 µM | 33 µM | > 20 µM | 
C[C@H](NC(=O)[C@]1(Cc2ccccc2)CCN1C(=O)CCc1ccccc1)C(N)=O | 100 µM |  | > 100 µM | CC50 at 72 h [1]: > 100 µM
